PMC8774845 (Plant Physiology, 2021)
“And” between values parts separate entries of the source, which are not always exact repeats. Identical values can stand only once. “Also recorded” adds a separate entry of the source. Like-named read-outs stand apart in the source and are kept apart here.

Legend:
PpADT-G [1] = experiment: Inhibition of ADT activity by Phe, recombinant enzyme; type: biochemical, Pinus pinaster
Outline: (§1)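 The Pinus pinaster ADT was used either as wild-type or as chimeras made by fusion PCR. It was His-tagged without the transit peptide, expressed in E. coli BL21 DE3 RIL and Ni-purified. About 1 µg of protein in 50 mM Tris pH 8.0 was preincubated 5 min with a range of Phe concentrations. Reaction started with 0.1 mM Agn at 30°C and was stopped with methanol. Phe product was quantified by UPLC/MS, with linearity checked over ≥5 min. At least duplicate; IC50 from kinetic fitting.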

PpADT-C [2] = experiment: as above; type: biochemical, Pinus pinaster; settings: read-out: ADT IC50 (μM of Phe), 0.1 mM of Agn
Outline: as §1

PpADT-Gmut^1 [3] = experiment: Inhibition of ADT activity by Phe, chimeric enzyme; type: biochemical, Pinus pinaster; settings: read-out: ADT IC50 (μM of Phe), 0.1 mM of Agn
Outline: as §1

PpADT-Cmut^1 [4] = experiment: Inhibition of ADT activity by Phe, chimeric enzyme; type: biochemical, Pinus pinaster; settings: read-out: ADT IC50 (μM of Phe), 0.1 mM of Agn
Outline: as §1

PpADT-G [5] = experiment: Inhibition of PDT activity by Phe, recombinant enzyme; type: biochemical, Pinus pinaster
Outline: (§2)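 PDT reaction: about 5 µg of His-tagged, Ni-purified Pinus pinaster ADT (wild-type or fusion-PCR chimera) in 50 mM Tris pH 8.0 was preincubated 5 min with Phe. The reaction started with 1 mM Ppa at 30°C; Ppa content was first verified by HCl conversion. It was stopped with 2 M NaOH and left ≥10 min at room temperature. Phenylpyruvate was read at 321 nm against a calibration curve. At least duplicate; IC50, Ki and inhibition type came from kinetic fitting.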

PpADT-C [6] = experiment: as above; type: biochemical, Pinus pinaster
Outline: as §2

PpADT-Gmut^1 [7] = experiment: Inhibition of PDT activity by Phe, chimeric enzyme; type: biochemical, Pinus pinaster
Outline: as §2

PpADT-Cmut^1 [8] = experiment: Inhibition of PDT activity by Phe, chimeric enzyme; type: biochemical, Pinus pinaster
Outline: as §2

PpADT-Gmut^6 = experiment: Inhibition of PDT activity by Phe, mutant enzyme; type: biochemical, Pinus pinaster; settings: read-out: IC50 (μM) for Phe; PDT reaction, 1 mM of substrate (Ppa); Thr303→Ala, Leu304→Gln
Outline: (§3)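 Ni-purified His-tagged mutants, expressed in E. coli BL21 DE3 RIL, were assayed for PDT activity. About 5 µg protein in 50 mM Tris pH 8.0 was preincubated 5 min at 30°C with varying Phe. Reactions were started with 1 mM prephenate, stopped with 2 M NaOH and read at 321 nm against a phenylpyruvate calibration. Runs were in triplicate, linear ≥5 min, with IC50 obtained by kinetic fitting.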

PpADT-Gmut^62 = experiment: Inhibition of PDT activity by Phe, mutant enzyme; type: biochemical, Pinus pinaster; settings: read-out: IC50 (μM) for Phe; PDT reaction, 1 mM of substrate (Ppa); Thr303→Ala, Leu304→His
Outline: as §3

PpADT-Gmut^8 [9] = experiment: Inhibition of PDT activity by Phe, mutant enzyme; type: biochemical, Pinus pinaster; settings: read-out: IC50 (μM) for Phe; PDT reaction, 1 mM of substrate (Ppa); Pro308→Thr, Gly309→Ser
Outline: as §3

PpADT-Gmut^9 = experiment: Inhibition of PDT activity by Phe, mutant enzyme; type: biochemical, Pinus pinaster; settings: read-out: IC50 (μM) for Phe; PDT reaction, 1 mM of substrate (Ppa); Ala314→Val, Ala316→Ser, Val317→Ala
Outline: as §3

PpADT-Gmut^11 = experiment: Inhibition of PDT activity by Phe, mutant enzyme; type: biochemical, Pinus pinaster; settings: read-out: IC50 (μM) for Phe; PDT reaction, 1 mM of substrate (Ppa); Ala314→Val
Outline: (§4)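 PpADT-G point mutants were made by site-directed mutagenesis, expressed His-tagged in E. coli BL21 DE3 RIL and Ni-purified. About 5 µg of protein in 50 mM Tris pH 8.0 was preincubated 5 min with varying Phe. The PDT reaction started with 1 mM Ppa at 30°C and was stopped with 2 M NaOH. Phenylpyruvate was read by absorbance at 321 nm against a phenylpyruvate calibration. Triplicate; IC50 was fitted.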

PpADT-Gmut^12 = experiment: Inhibition of PDT activity by Phe, mutant enzyme; type: biochemical, Pinus pinaster; settings: read-out: IC50 (μM) for Phe; PDT reaction, 1 mM of substrate (Ppa); Ala316→Ser
Outline: as §4

PpADT-Gmut^13 = experiment: Inhibition of PDT activity by Phe, mutant enzyme; type: biochemical, Pinus pinaster; settings: read-out: IC50 (μM) for Phe; PDT reaction, 1 mM of substrate (Ppa); Val317→Ala
Outline: as §4

PpADT-Gmut^16 = experiment: Inhibition of PDT activity by Phe, mutant enzyme; type: biochemical, Pinus pinaster; settings: read-out: IC50 (μM) for Phe; PDT reaction, 1 mM of substrate (Ppa); Ala316→Ser, Val317→Ala
Outline: as §3

PpADT-Gmut^10 = experiment: Inhibition of PDT activity by Phe, mutant enzyme; type: biochemical, Pinus pinaster; settings: read-out: IC50 (μM) for Phe; PDT reaction, 1 mM of substrate (Ppa); Leu320→Phe, Asn324→Ser
Outline: as §3

PpADT-Gmut^102 = experiment: Inhibition of PDT activity by Phe, mutant enzyme; type: biochemical, Pinus pinaster; settings: read-out: IC50 (μM) for Phe; PDT reaction, 1 mM of substrate (Ppa); Leu320→Phe
Outline: as §4

PpADT-Gmut^103 = experiment: Inhibition of PDT activity by Phe, mutant enzyme; type: biochemical, Pinus pinaster; settings: read-out: IC50 (μM) for Phe; PDT reaction, 1 mM of substrate (Ppa); Asn324→Ser
Outline: as §4

PpADT-Gmut^8 [10] = experiment: Effect of 100 μM Phe over ADT activity, mutant enzyme; type: biochemical, Pinus pinaster; settings: Phe at 100 µM
Outline: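 His-tagged recombinant mutant enzyme without its transit peptide, expressed in E. coli BL21 DE3 RIL and Ni-purified. About 1 µg protein in 50 mM Tris pH 8.0 was preincubated 5 min at 30°C with 100 µM Phe. Arogenate was added to start the reaction, and methanol stopped it. Phe formed was quantified by UPLC/MS against a pure-Phe calibration. Activity is relative to the no-Phe control; error bars sd.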

AtADT1 = AtADT1 (Arabidopsis thaliana, UniProt Q9SA96); experiment: Effect of 100 μM Phe over ADT activity, recombinant type-I ADT; type: biochemical, A. thaliana; settings: 100 µM of Phe, 100 µM of substrate (Agn), compared to control (absence of Phe)
Chain of AtADT1 (Q9SA96 49-392): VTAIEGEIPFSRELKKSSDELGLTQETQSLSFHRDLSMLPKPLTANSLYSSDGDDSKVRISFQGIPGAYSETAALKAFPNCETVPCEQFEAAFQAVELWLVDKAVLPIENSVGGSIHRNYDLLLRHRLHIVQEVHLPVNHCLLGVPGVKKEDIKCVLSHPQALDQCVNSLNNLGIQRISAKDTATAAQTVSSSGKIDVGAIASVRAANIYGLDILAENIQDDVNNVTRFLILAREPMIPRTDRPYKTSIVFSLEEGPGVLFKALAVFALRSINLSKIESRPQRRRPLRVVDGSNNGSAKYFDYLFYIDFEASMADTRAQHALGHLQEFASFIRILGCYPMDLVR
Outline: (§5)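 Type-I or type-II plant ADT ORFs were cloned from cDNA into pET30b without the putative plastid transit peptide and with a C-terminal His tag. Proteins were expressed in E. coli BL21 DE3 RIL (0.5 mM IPTG, 18–20 h at 12°C) and Ni-purified. About 1 µg was preincubated 5 min with 100 µM Phe in 50 mM Tris pH 8.0. Reaction started with 100 µM Agn at 30°C and was stopped with methanol. Phe formed was quantified by UPLC/MS. Activity is relative to the no-Phe control (100%); triplicate.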

Potri11G4700 = experiment: as above; type: biochemical, Populus trichocarpa; settings: 100 µM of Phe, 100 µM of substrate (Agn), compared to control (absence of Phe)
Outline: as §5

Niben8991 = experiment: as above; type: biochemical, Nicotiana benthamiana; settings: 100 µM of Phe, 100 µM of substrate (Agn), compared to control (absence of Phe)
Outline: as §5

Cucsa52640 = experiment: as above; type: biochemical, Cucumis sativus; settings: 100 µM of Phe, 100 µM of substrate (Agn), compared to control (absence of Phe)
Outline: as §5

AtADT4 = AtADT4 (Arabidopsis thaliana, UniProt O22241); experiment: Effect of 100 μM Phe over ADT activity, recombinant type-II ADT; type: biochemical, A. thaliana; settings: 100 µM of Phe, 100 µM of substrate (Agn)
Chain of AtADT4 (O22241 35-424): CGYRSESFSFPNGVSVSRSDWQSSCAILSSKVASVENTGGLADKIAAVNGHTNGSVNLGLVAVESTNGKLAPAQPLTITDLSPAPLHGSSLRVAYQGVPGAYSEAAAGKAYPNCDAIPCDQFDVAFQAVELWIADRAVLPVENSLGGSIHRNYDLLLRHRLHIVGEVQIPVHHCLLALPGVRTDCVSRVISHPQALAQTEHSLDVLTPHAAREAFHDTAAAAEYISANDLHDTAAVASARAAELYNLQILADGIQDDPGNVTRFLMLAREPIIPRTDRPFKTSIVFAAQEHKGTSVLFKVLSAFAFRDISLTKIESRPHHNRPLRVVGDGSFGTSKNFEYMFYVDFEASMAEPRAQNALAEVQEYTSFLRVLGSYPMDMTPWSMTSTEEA
Outline: as §5

Potri4G188100 = experiment: as above; type: biochemical, P. trichocarpa; settings: 100 µM of Phe, 100 µM of substrate (Agn)
Outline: as §5

Orysa4G33390 = experiment: as above; type: biochemical, O. sativa; settings: 100 µM of Phe, 100 µM of substrate (Agn)
Outline: as §5

Zeama2G125923 = experiment: as above; type: biochemical, Zea mays; settings: 100 µM of Phe, 100 µM of substrate (Agn)
Outline: as §5

ADT activity = settings: read-out: IC50 for ADT activity; crude plant extracts; ref Jung et al., 1986; cited from earlier work
plastidial CM [11] = settings: read-out: Ki, inhibition of plastidial CM by Phe; ref Benesova and Bode, 1992; cited from earlier work
plastidial CM [12] = settings: read-out: Ki, inhibition of plastidial CM by Phe; ref Kuroki and Conn, 1988; cited from earlier work
plastidial CM [13] = settings: read-out: IC50, inhibition of plastidial CM by Phe; ref Westfall et al., 2014; cited from earlier work
plastidial CM [14] = settings: read-out: IC50, inhibition of plastidial CM by Phe; ref Kroll et al., 2017; cited from earlier work
[15] = read-out: PDT IC50 (μM of Phe), 1 mM of Ppa

Structure (SMILES): N[C@@H](Cc1ccccc1)C(=O)O [Phe, phenylalanine]
- ADT activity at 100 µM of Phe (PpADT-G [1]; 100 µM of Phe): mostly inactive
- IC50 (PpADT-G [1]; read-out: ADT IC50 (μM of Phe), ADT activity, 0.1 mM of Agn): 27.6 ± 1.5 µM
- IC50 (PpADT-C [2]): > 100 µM
- IC50 (PpADT-Gmut^1 [3]): > 100 µM
- IC50 (PpADT-Cmut^1 [4]): ~52.8 µM and 52.8 µM
- Proposed type of inhibition (PpADT-G [5]): Uncompetitive
- IC50 (PpADT-G [5]; [15]): 47.7 ± 3 µM
- Ki (PpADT-G [5]; read-out: PDT K i (μM of Phe)): 28.1 ± 1 µM
- Proposed type of inhibition (PpADT-C [6]): Cooperative
- IC50 (PpADT-C [6]; [15]): 320 µM
- Proposed type of inhibition (PpADT-Gmut^1 [7]): allosteric; also recorded: Cooperative
- IC50 (PpADT-Gmut^1 [7]; [15]): 390 ± 15.4 µM
- Proposed type of inhibition (PpADT-Cmut^1 [8]): Uncompetitive
- IC50 (PpADT-Cmut^1 [8]; [15]): ~36.1 µM and 36.1 µM
- Ki (PpADT-Cmut^1 [8]; read-out: PDT K i (μM of Phe)): 170 ± 16.3 µM
- IC50 (PpADT-Gmut^6): 333 ± 8 µM
- IC50 (PpADT-Gmut^62): 333.5 ± 3.1 µM
- IC50 (PpADT-Gmut^8 [9]): 445 µM
- IC50 (PpADT-Gmut^9): 17.5 ± 3.7 µM
- IC50 (PpADT-Gmut^11): 14.6 ± 2.3 µM
- IC50 (PpADT-Gmut^12): 26 ± 4.8 µM
- IC50 (PpADT-Gmut^13): 23.6 ± 1.4 µM
- IC50 (PpADT-Gmut^16): 17.2 ± 0.2 µM
- IC50 (PpADT-Gmut^10): 184 ± 24.7 µM
- IC50 (PpADT-Gmut^102): 135.4 ± 0.7 µM
- IC50 (PpADT-Gmut^103): 234 ± 4.9 µM
- Phe-mediated inhibition of ADT activity compared to the wild-type (PpADT-Gmut^8 [10]): more resistant to inhibition than the wild-type
- decrease in ADT activity (AtADT1): > 90%
- decrease in ADT activity (Potri11G4700): > 90%
- decrease in ADT activity (Niben8991): > 90%
- decrease in ADT activity (Cucsa52640): > 90%
- effect on ADT activity (AtADT4): not substantially affected
- effect on ADT activity (Potri4G188100): not substantially affected
- effect on ADT activity (Orysa4G33390): not substantially affected
- effect on ADT activity (Zeama2G125923): not substantially affected
- IC50 (ADT activity): ~35 µM
- Ki (plastidial CM [11]): 1100 µM
- Ki (plastidial CM [12]): 550 µM
- IC50 (plastidial CM [13]): 50 µM
- IC50 (plastidial CM [14]): 82 µM
